Results as given in ChEMBL document CHEMBL1142636 (2000).
Active and inactive are the calls of the source.

How the values were obtained:
Assay type in all cases: functional
[1] = system: MDA-N; experiment: Growth inhibition of human MDA-N cells
[2] = system: MDA-MB-231; experiment: Growth inhibition of human MDA-MB-231 cells
[3] = system: SN12C; experiment: Growth inhibition of human SN12C cells
How it was run: (§1)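 Tested at the NCI in its human disease-oriented in vitro screen of 60 tumour cell lines, following the Monks et al. methods. Activity is expressed as GI50, given as log molar values.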

[4] = system: SNB-75; experiment: Growth inhibition of human SNB75 cells; how it was run: as §1
[5] = system: TK-10; experiment: Growth inhibition of human TK10 cells; how it was run: as §1
[6] = system: SK-OV-3; experiment: Growth inhibition of human SK-OV-3 cells; how it was run: as §1
[7] = system: HT-29; experiment: Growth inhibition of human HT29 cells
[8] = system: A498; experiment: Growth inhibition of human A498 cells
[9] = system: RPMI8266; experiment: Growth inhibition of human RPMI8266 cells
[10] = system: SF-268; experiment: Growth inhibition of human SF268 cells; how it was run: as §1
[11] = system: NCI-H522; experiment: Growth inhibition of human NCI-H522 cells
[12] = system: PC-3; experiment: Growth inhibition of human PC3 cells
[13] = system: NCI/ADR-RES; experiment: Growth inhibition of human MCF7/ADR-RES cells
[14] = system: KM12; experiment: Growth inhibition of human KM12 cells
[15] = system: SF-295; experiment: Growth inhibition of human SF295 cells; how it was run: as §1
[16] = system: Malme-3M; experiment: Growth inhibition of human MALME-3M cells
[17] = system: LXFL 529; experiment: Growth inhibition of human LXFL529 cells
[18] = system: LOX IMVI; experiment: Growth inhibition of human LOX IMVI cells
[19] = system: BT-549; experiment: Growth inhibition of human BT549 cells
[20] = system: KM-20L2; experiment: Growth inhibition of human KM20L2 cells
[21] = system: T47D; experiment: Growth inhibition of human T47D cells; how it was run: as §1
[22] = system: CCRF-CEM; experiment: Growth inhibition of human CCRF-CEM cells
[23] = system: NCI-H322M; experiment: Growth inhibition of human NCI-H322M cells
[24] = system: MDA-MB-435; experiment: Growth inhibition of human MDA-MB-435 cells
[25] = system: U-251; experiment: Growth inhibition of human U251 cells; how it was run: as §1
[26] = system: IGROV-1; experiment: Growth inhibition of human IGROV1 cells
[27] = system: 786-0; experiment: Growth inhibition of human 786-0 cells
[28] = system: K562; experiment: Growth inhibition of human K562 cells
[29] = system: OVACR3; experiment: Growth inhibition of human […] cells
[30] = system: NCI-H226; experiment: Growth inhibition of human NCI-H226 cells
[31] = system: HOP-18; experiment: Growth inhibition of human HOP18 cells
[32] = system: HCT-15; experiment: Growth inhibition of human HCT15 cells
[33] = system: NCI-H23; experiment: Growth inhibition of human NCI-H23 cells
[34] = system: ACHN; experiment: Growth inhibition of human ACHN cells
[35] = system: MOLT-4; experiment: Growth inhibition of human MOLT4 cells
[36] = system: SF-539; experiment: Growth inhibition of human SF539 cells; how it was run: as §1
[37] = system: HOP-92; experiment: Growth inhibition of human HOP92 cells
[38] = system: SNB-19; experiment: Growth inhibition of human SNB19 cells; how it was run: as §1
[39] = system: SK-MEL-5; experiment: Growth inhibition of human SK-MEL-5 cells; how it was run: as §1
[40] = system: SK-MEL-28; experiment: Growth inhibition of human SK-MEL-28 cells; how it was run: as §1
[41] = system: DMS-273; experiment: Growth inhibition of human DMS273 cells
[42] = system: COLO 205; experiment: Growth inhibition of human COLO205 cells
[43] = system: SR; experiment: Growth inhibition of human SR cells; how it was run: as §1
[44] = system: M19-MEL; experiment: Growth inhibition of human M19-MEL cells
[45] = system: NCI-H460; experiment: Growth inhibition of human NCI-H460 cells
[46] = system: DMS144; experiment: Growth inhibition of human DMS144 cells
[47] = system: UACC-257; experiment: Growth inhibition of human UACC257 cells; how it was run: as §1
[48] = system: OVACR8; experiment: Growth inhibition of human OVACR8 cells
[49] = system: UO-31; experiment: Growth inhibition of human UO31 cells; how it was run: as §1
[50] = system: HCC 2998; experiment: Growth inhibition of human HCC2998 cells
[51] = system: CAKI-1; experiment: Growth inhibition of human CAKI1 cells
[52] = system: A549; experiment: Growth inhibition of human A549 cells
[53] = system: XF498; experiment: Growth inhibition of human XF498 cells; how it was run: as §1
[54] = system: HL-60(TB); experiment: Growth inhibition of human HL60(TB) cells
[55] = system: UACC-62; experiment: Growth inhibition of human UACC62 cells; how it was run: as §1
[56] = system: RXF 393; experiment: Growth inhibition of human […] cells
[57] = system: HOP-62; experiment: Growth inhibition of human HOP62 cells
[58] = system: HCT-116; experiment: Growth inhibition of human HCT116 cells
[59] = system: DLD-1; experiment: Growth inhibition of human DLD1 cells
[60] = system: SW-620; experiment: Growth inhibition of human SW620 cells; how it was run: as §1
[61] = system: DU-145; experiment: Growth inhibition of human DU145 cells
[62] = system: OVACR4; experiment: Growth inhibition of human OVACR4 cells
[63] = system: M14; experiment: Growth inhibition of human M14 cells
[64] = system: Hs-578T; experiment: Growth inhibition of human HS578T cells
[65] = system: OVACR5; experiment: Growth inhibition of human OVACR5 cells
[66] = system: SK-MEL-2; experiment: Growth inhibition of human SK-MEL-2 cells; how it was run: as §1
[67] = system: MCF7; experiment: Growth inhibition of human MCF7 cells
[68] = system: EKVX; experiment: Growth inhibition of human EKVX cells

Measured: Activity

Cc1cc2c([nH]c3ccccc32)c2c1OC(C)(C)[C@H]1[C@H]3CC(C)(C)Oc4c(C)cc5c6ccccc6n(c5c43)[C@@H]21
inactive: [1] | [2] | [3] | [4] | [5] | [6] | [7] | [8] | [9] | [10] | [11] | [12] | [13] | [14] | [15] | [16] | [17] | [18] | [19] | [20] | [21] | [22] | [23] | [24] | [25] | [26] | [27] | [28] | [29] | [30] | [31] | [32] | [33] | [34] | [35] | [36] | [37] | [38] | [39] | [40] | [41] | [42] | [43] | [44] | [45] | [46] | [47] | [48] | [49] | [50] | [51] | [52] | [53] | [54] | [55] | [56] | [57] | [58] | [59] | [60] | [61] | [62] | [63] | [64] | [65] | [66] | [67] | [68]

COc1cc(Cn2c3ccccc3c3cc(C)c4c(c32)C=CC(C)(CCC=C(C)C)O4)cc2c1[nH]c1ccccc12 (stereo unspecified)
inactive: [1] | [2] | [3] | [4] | [5] | [6] | [7] | [8] | [9] | [10] | [11] | [12] | [13] | [14] | [15] | [16] | [17] | [18] | [19] | [20] | [21] | [22] | [23] | [24] | [25] | [26] | [27] | [28] | [29] | [30] | [31] | [32] | [33] | [34] | [35] | [36] | [37] | [38] | [39] | [40] | [41] | [42] | [43] | [44] | [45] | [46] | [47] | [48] | [49] | [50] | [51] | [52] | [53] | [54] | [55] | [56] | [57] | [58] | [59] | [60] | [61] | [62] | [63] | [64] | [65] | [66] | [67] | [68]
